Test results taken from ChEMBL document CHEMBL1649560, “Beta-lactamase-mediated beta-lactam resistance in Campylobacter species: prevalence of Cj0299 (bla OXA-61) and evidence for a novel beta-Lactamase in C. jejuni” (2009).
Converted amounts (≈) assume the structure as drawn.

How the values were obtained:
Format in all cases: functional
[1] = system: Campylobacter jejuni; test: Antibacterial activity against bla gene-positive and nitrocefin reaction-positive beta-lactamase harboring Campylobacter jejuni isolate P1650 by NCCLS agar doubling dilution method in presence of clavulanic acid
How it was run: (§1)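 MICs by agar doubling dilution per the NCCLS (now CLSI) Campylobacter Working Group method. Isolates came from UK chicken flocks (feces, ceca or farm environment), 2000–2006. C. jejuni NCTC 11168 and C. coli NCTC 11366 served as control strains. The ampicillin resistance cutoff was 8 μg/ml; BSAC/CLSI Enterobacteriaceae guidelines were used for other agents.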

[2] = system: Campylobacter jejuni; test: Antibacterial activity against bla gene-positive and nitrocefin reaction-positive beta-lactamase harboring Campylobacter jejuni isolate P1093 by NCCLS agar doubling dilution method in presence of clavulanic acid
How it was run: (§2)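 MICs of β-lactams by agar doubling dilution following the NCCLS (CLSI) Campylobacter Working Group procedure, with C. jejuni NCTC 11168 and C. coli NCTC 11366 as controls. Isolates were from UK poultry flocks. β-Lactamase status was set by Cj0299 PCR (281-bp amplimer) and by a nitrocefin colour change of sonicated lysate within 5 min, or within 30 min on repeat.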

[3] = system: Campylobacter jejuni; test: Antibacterial activity against Campylobacter jejuni isolate P338 harboring blaOXA-61::cat gene by NCCLS agar doubling dilution method in presence of clavulanic acid
How it was run: (§3)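 Agar doubling dilution MICs (NCCLS/CLSI Campylobacter Working Group method) against Cj0299-inactivated mutants. Mutants were made by transforming the C. jejuni isolate with pCI and selecting on Mueller-Hinton agar with 10 μg/ml chloramphenicol for 3–5 days. Chromosomal insertion was confirmed by PCR with Cj0299 and cat primers.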

[4] = system: Campylobacter jejuni; test: Antibacterial activity against bla gene-positive and nitrocefin reaction-positive beta-lactamase harboring Campylobacter jejuni isolate P790 by NCCLS agar doubling dilution method in presence of clavulanic acid; how it was run: as §1
[5] = system: Campylobacter jejuni; test: Antibacterial activity against bla gene-positive and nitrocefin reaction-positive beta-lactamase harboring Campylobacter jejuni isolate P305 by NCCLS agar doubling dilution method in presence of clavulanic acid; how it was run: as §1
[6] = system: Campylobacter coli; test: Antibacterial activity against bla gene-positive and nitrocefin reaction-positive beta-lactamase harboring Campylobacter coli isolate P321 by NCCLS agar doubling dilution method in presence of clavulanic acid; how it was run: as §2
[7] = system: Campylobacter jejuni; test: Antibacterial activity against bla gene-positive and nitrocefin reaction-negative beta-lactamase harboring Campylobacter jejuni isolate P1699 by NCCLS agar doubling dilution method in presence of clavulanic acid; how it was run: as §2
[8] = system: Campylobacter jejuni; test: Antibacterial activity against bla gene-negative and nitrocefin reaction-negative beta-lactamase harboring Campylobacter jejuni isolate P850 by NCCLS agar doubling dilution method in presence of clavulanic acid; how it was run: as §2
[9] = system: Campylobacter coli; test: Antibacterial activity against Campylobacter coli by NCCLS agar doubling dilution method in presence of clavulanic acid
How it was run: (§4)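 MICs by agar doubling dilution following the NCCLS (CLSI) Campylobacter Working Group procedure, applied to ampicillin- and amoxicillin-resistant isolates from UK chicken flocks (2000–2006). C. jejuni NCTC 11168 and C. coli NCTC 11366 served as control strains. Resistance was called at an ampicillin cutoff of 8 μg/ml. Other agents were judged against Enterobacteriaceae guidelines (BSAC, CLSI).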

[10] = system: Campylobacter jejuni; test: Antibacterial activity against bla gene-positive and nitrocefin reaction-positive beta-lactamase harboring Campylobacter jejuni isolate P285 by NCCLS agar doubling dilution method in presence of clavulanic acid; how it was run: as §1
[11] = system: Campylobacter coli; test: Antibacterial activity against Campylobacter coli by NCCLS agar doubling dilution method; how it was run: as §4
[12] = system: Campylobacter jejuni; test: Antibacterial activity against bla gene-positive and nitrocefin reaction-positive beta-lactamase harboring Campylobacter jejuni isolate P1618 by NCCLS agar doubling dilution method in presence of clavulanic acid; how it was run: as §2
[13] = system: Campylobacter jejuni; test: Antibacterial activity against bla gene-positive and nitrocefin reaction-positive beta-lactamase harboring Campylobacter jejuni isolate P316 by NCCLS agar doubling dilution method in presence of clavulanic acid; how it was run: as §1
[14] = system: Campylobacter jejuni; test: Antibacterial activity against bla gene-negative and nitrocefin reaction-positive beta-lactamase harboring Campylobacter jejuni isolate P843 by NCCLS agar doubling dilution method in presence of clavulanic acid; how it was run: as §2
[15] = system: Campylobacter coli; test: Antibacterial activity against bla-positive and beta-lactamase-weakly positive Campylobacter coli isolate P1627 by NCCLS agar doubling dilution method in presence of clavulanic acid; how it was run: as §4
[16] = system: Campylobacter jejuni; test: Antibacterial activity against Campylobacter jejuni isolate P270 harboring blaOXA-61::cat gene by NCCLS agar doubling dilution method in presence of clavulanic acid
[17] = system: Campylobacter jejuni; test: Antibacterial activity against bla gene-positive and nitrocefin reaction-negative beta-lactamase harboring Campylobacter jejuni isolate NCTC 11168 by NCCLS agar doubling dilution method in presence of clavulanic acid; how it was run: as §2
[18] = system: Campylobacter jejuni; test: Antibacterial activity against bla gene-positive and nitrocefin reaction-positive beta-lactamase harboring Campylobacter jejuni isolate P338 by NCCLS agar doubling dilution method in presence of clavulanic acid; how it was run: as §1
[19] = system: Campylobacter jejuni; test: Antibacterial activity against bla gene-positive and nitrocefin reaction-positive beta-lactamase harboring Campylobacter jejuni isolate P286 by NCCLS agar doubling dilution method in presence of clavulanic acid; how it was run: as §1
[20] = system: Campylobacter jejuni; test: Antibacterial activity against Campylobacter jejuni by NCCLS agar doubling dilution method in presence of clavulanic acid; how it was run: as §4
[21] = system: Campylobacter jejuni; test: Antibacterial activity against bla gene-negative and nitrocefin reaction-negative beta-lactamase harboring Campylobacter jejuni isolate P1962 by NCCLS agar doubling dilution method in presence of clavulanic acid; how it was run: as §2
[22] = system: Campylobacter jejuni; test: Antibacterial activity against Campylobacter jejuni isolate P1093 harboring blaOXA-61::cat gene by NCCLS agar doubling dilution method in presence of clavulanic acid; how it was run: as §3
[23] = system: Campylobacter jejuni; test: Antibacterial activity against bla gene-negative and nitrocefin reaction-positive beta-lactamase harboring Campylobacter jejuni isolate P854 by NCCLS agar doubling dilution method in presence of clavulanic acid; how it was run: as §2
[24] = system: Campylobacter jejuni; test: Antibacterial activity against bla gene-positive and nitrocefin reaction-negative beta-lactamase harboring Campylobacter jejuni isolate P1698 by NCCLS agar doubling dilution method in presence of clavulanic acid; how it was run: as §2
[25] = system: Campylobacter jejuni; test: Antibacterial activity against bla gene-negative and nitrocefin reaction-negative beta-lactamase harboring Campylobacter jejuni isolate P835 by NCCLS agar doubling dilution method in presence of clavulanic acid; how it was run: as §2
[26] = system: Campylobacter jejuni; test: Antibacterial activity against bla gene-positive and nitrocefin reaction-positive beta-lactamase harboring Campylobacter jejuni isolate P1730 by NCCLS agar doubling dilution method in presence of clavulanic acid; how it was run: as §1
[27] = system: Campylobacter jejuni; test: Antibacterial activity against Campylobacter jejuni by NCCLS agar doubling dilution method; how it was run: as §4
[28] = system: Campylobacter coli; test: Antibacterial activity against bla gene-positive and nitrocefin reaction-positive beta-lactamase harboring Campylobacter coli isolate P1826 by NCCLS agar doubling dilution method in presence of clavulanic acid; how it was run: as §2

O=C(O)[C@H]1/C(=C/CO)O[C@@H]2CC(=O)N21 [CLAVULANIC ACID]
MIC [1]: 4 µg/mL
MIC [2]: 32 µg/mL
MIC [3]: 1 µg/mL
MIC [4]: 16 µg/mL
MIC [5]: 8 µg/mL
MIC [6]: 8 µg/mL
MIC [7]: 4 µg/mL
MIC [8]: 4 µg/mL
MIC50 [9]: 16 µg/mL
MIC90 [9]: 32 µg/mL
MIC [10]: 8 µg/mL
MIC50 [11]: 16 µg/mL (≈ 80.3 µM)
MIC90 [11]: 32 µg/mL (≈ 161 µM)
MIC [12]: 2 µg/mL
MIC [13]: 8 µg/mL
MIC [14]: 4 µg/mL
MIC [15]: 4 µg/mL
MIC [16]: 0.25 µg/mL
MIC [17]: 1 µg/mL
MIC [18]: 8 µg/mL
MIC [19]: 8 µg/mL
MIC50 [20]: 4 µg/mL
MIC90 [20]: 8 µg/mL
MIC [21]: 0.5 µg/mL
MIC [22]: 0.5 µg/mL
MIC [23]: 4 µg/mL
MIC [24]: 1 µg/mL
MIC [25]: 0.5 µg/mL
MIC [26]: 8 µg/mL
MIC50 [27]: 4 µg/mL (≈ 20.1 µM)
MIC90 [27]: 8 µg/mL (≈ 40.2 µM)
MIC [28]: 8 µg/mL
